Experimental data from ChEMBL document CHEMBL4330127, “Discovery of Novel Pyruvate Dehydrogenase Kinase 4 Inhibitors for Potential Oral Treatment of Metabolic Diseases” (J Med Chem, 2019).
pIC50: −log10 of the molar value.

Key:
[1] = target: T1, [Pyruvate dehydrogenase (acetyl-transferring)] kinase isozyme 4, mitochondrial (Homo sapiens, UniProt Q16654); test: Inhibition of PDK4 (unknown origin) at 10 uM relative to control
Target sequence in this assay (Q16654 whole entry, looked up): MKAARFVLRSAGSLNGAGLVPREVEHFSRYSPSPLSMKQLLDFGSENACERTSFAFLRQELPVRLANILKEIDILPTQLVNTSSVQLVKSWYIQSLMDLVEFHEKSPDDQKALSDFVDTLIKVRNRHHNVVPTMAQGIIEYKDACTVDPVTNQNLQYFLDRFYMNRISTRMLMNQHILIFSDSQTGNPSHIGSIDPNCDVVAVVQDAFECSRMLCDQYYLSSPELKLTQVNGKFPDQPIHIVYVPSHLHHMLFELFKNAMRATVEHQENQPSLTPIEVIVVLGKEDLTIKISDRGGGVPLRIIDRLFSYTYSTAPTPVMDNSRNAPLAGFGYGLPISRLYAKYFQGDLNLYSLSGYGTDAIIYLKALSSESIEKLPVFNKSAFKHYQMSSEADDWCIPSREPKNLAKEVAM

[2] = Metabolic stability in human liver microsomes assessed as parent compound remaining at 1 uM after 30 mins by LC-MS/MS analysis
[3] = Metabolic stability in rat liver microsomes assessed as parent compound remaining after 30 mins by LC-MS/MS analysis; assay type: ADME, Microsome; settings: read-out: Stability
[4] = target: T1, [Pyruvate dehydrogenase (acetyl-transferring)] kinase isozyme 4, mitochondrial; test: Inhibition of PDK4 (unknown origin)
Target sequence in this assay (Q16654 whole entry): as the sequence (Q16654 whole entry, looked up) above

[5] = target: T1, [Pyruvate dehydrogenase (acetyl-transferring)] kinase isozyme 4, mitochondrial; test: Inhibition of PDK4 in HEK293T cells assessed as reduction in PDHE1alpha phosphorylation at Ser-232 residue by measuring phosphorylated PDHE1alpha level at 10 uM after 24 hrs by Western blot analysis; assay type: cell-based
Outline: (§1)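 HEK293T cells grown in high-glucose DMEM with 10% FBS at 37 °C, 5% CO2. Medium renewed after 24 h, then cells exposed to compound for 24 h and lysed. 20 μg protein per lane Western blotted with antibodies to phospho-PDHE1α Ser232, Ser293 and Ser300 and to total PDHE1α. Band intensity quantified relative to control; triplicate.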
Target sequence in this assay (Q16654 whole entry, looked up): as above

[6] = target: T1, [Pyruvate dehydrogenase (acetyl-transferring)] kinase isozyme 4, mitochondrial; test: Inhibition of PDK4 in HEK293T cells assessed as reduction in PDHE1alpha phosphorylation at Ser-300 residue by measuring phosphorylated PDHE1alpha level at 10 uM after 24 hrs by Western blot analysis; assay type: cell-based
Outline: as §1
Target sequence in this assay (Q16654 whole entry, looked up): as above

[7] = target: T1, [Pyruvate dehydrogenase (acetyl-transferring)] kinase isozyme 4, mitochondrial; test: Inhibition of PDK4 in HEK293T cells assessed as reduction in PDHE1alpha phosphorylation at Ser-293 residue by measuring phosphorylated PDHE1alpha level at 10 uM after 24 hrs by Western blot analysis; assay type: cell-based
Outline: as §1
Target sequence in this assay (Q16654 whole entry, looked up): as above

| SMILES | inhibition [1] [%] | other results |
| --- | --- | --- |
| O=C(O)c1ccc(-c2cccc3c2C(=O)c2ccccc2C3=O)cc1 | 30.4 |  |
| O=C1c2ccccc2C(=O)c2c1cccc2-c1cccnc1 | 25.4 |  |
| O=C1CC2(CCCC2)CC(=O)N1CCCCN1CCN(c2ncccn2)CC1 [BUSPIRONE] |  | remaining at 0.5 h, 1 µM [2]: 4%; remaining at 0.5 h [3]: 0.1% |
| O=C1c2ccccc2C(=O)c2c1cccc2C1=CCN(C(=O)OCc2ccccc2)CC1 | 41.6 |  |
| CC(C)(C)OC(=O)N1CC=C(c2cccc3c2C(=O)c2ccccc2C3(O)C(F)(F)F)CC1 (stereo not given) | 17.3 |  |
| CC(C)(C)OC(=O)N1CC=C(c2cccc3c2C(=O)c2ccccc2C3=O)CC1 | 53.4 | pIC50 [4]: 6.22 |
| O=C1c2ccccc2C(=O)c2ccccc21 | 40.7 |  |
| O=C1c2ccccc2C(=O)c2c1cccc2C1=CCNCC1 | 35.6 |  |
| CC(C)(C)OC(=O)N1CCC(n2cc(-c3cccc4c3C(=O)c3ccccc3C4=O)cn2)CC1 | 32.6 |  |
| O=C1c2ccccc2C(=O)c2c(Br)cccc21 | 37.8 |  |
| CCOC(=O)C(C)n1cc(-c2cccc3c2C(=O)c2ccccc2C3(O)C(F)(F)F)cn1 (stereo not given) | 36.9 |  |
| CC(C(=O)O)n1cc(-c2cccc3c2C(=O)c2ccccc2C3(O)C(F)(F)F)cn1 (stereo not given) | 47.2 | pIC50 [4]: 6.84 |
| CC(C)(C)OC(=O)N1CCC(n2cc(-c3cccc4c3C(=O)c3ccccc3C4(O)C(F)(F)F)cn2)CC1 (stereo not given) | 32.1 |  |
| O=C1c2ccccc2C(=O)c2c1cccc2C1=CCN(C(=O)Nc2ccccc2)CC1 | 32.6 |  |
| O=S(=O)(c1ccc(O)cc1O)N1Cc2cc(O)cc(O)c2C1 | 34.1 | fold change (FC) [5]: 0.62; fold change (FC) [6]: 0.93; fold change (FC) [7]: 0.98 |
| O=C1c2ccccc2C(=O)c2c1cccc2-c1ccc(O)cc1 | 35.9 |  |
| O=C1c2ccccc2C(O)(C(F)(F)F)c2cccc(-c3cnn(C4CCNCC4)c3)c21 (stereo not given) | 30.2 |  |
| O=C1c2ccccc2C(=O)c2c1cccc2-c1cnn(C2CCCCO2)c1 (stereo not given) | 24.3 |  |
| CS(=O)(=O)N1CC=C(c2cccc3c2C(=O)c2ccccc2C3=O)CC1 | 29.5 |  |
| O=C1c2ccccc2C(=O)c2c1cccc2-c1cn[nH]c1 | 32.9 |  |
| CC(C(=O)O)n1cc(-c2cccc3c2C(=O)c2ccccc2C3=O)cn1 (stereo not given) | 45.9 |  |
| O=C1c2ccccc2C(O)(C(F)(F)F)c2cccc(C3=CCNCC3)c21 (stereo not given) | 29.7 |  |
| CCOC(=O)C(C)n1cc(-c2cccc3c2C(=O)c2ccccc2C3=O)cn1 (stereo not given) | 29.4 |  |
| O=C1c2ccccc2C(O)(C(F)(F)F)c2cccc(C3=CCN(C(=O)OCc4ccccc4)CC3)c21 (stereo not given) | 34.1 |  |
